In ChEMBL document CHEMBL2176933 (J Med Chem, 2012):

Key:
[1] = biological target: T1, Leucine-rich repeat serine/threonine-protein kinase 2 (Homo sapiens, UniProt Q5S007); experiment: Inhibition of autophosphorylation of LRRK2 in human HEK293 cells; format: cell-based
[2] = Solubility of the compound; format: physicochemical
[3] = biological target: T1, Leucine-rich repeat serine/threonine-protein kinase 2; experiment: Inhibition of LRRK2 using FAM-LRRKtide as substrate after 120 mins by microfluidic capillary electrophoresis assay
[4] = system: MDCK; experiment: Efflux ratio of permeability from basolateral to apical over apical to basolateral side in MDCK cells expressing human MDR1; conditions: dog
[5] = biological target: T2, Cytochrome P450 1A2 (Homo sapiens, UniProt P05177); experiment: Time dependent inhibition of CYP1A2; format: ADME
T2 sequence (P05177 whole entry): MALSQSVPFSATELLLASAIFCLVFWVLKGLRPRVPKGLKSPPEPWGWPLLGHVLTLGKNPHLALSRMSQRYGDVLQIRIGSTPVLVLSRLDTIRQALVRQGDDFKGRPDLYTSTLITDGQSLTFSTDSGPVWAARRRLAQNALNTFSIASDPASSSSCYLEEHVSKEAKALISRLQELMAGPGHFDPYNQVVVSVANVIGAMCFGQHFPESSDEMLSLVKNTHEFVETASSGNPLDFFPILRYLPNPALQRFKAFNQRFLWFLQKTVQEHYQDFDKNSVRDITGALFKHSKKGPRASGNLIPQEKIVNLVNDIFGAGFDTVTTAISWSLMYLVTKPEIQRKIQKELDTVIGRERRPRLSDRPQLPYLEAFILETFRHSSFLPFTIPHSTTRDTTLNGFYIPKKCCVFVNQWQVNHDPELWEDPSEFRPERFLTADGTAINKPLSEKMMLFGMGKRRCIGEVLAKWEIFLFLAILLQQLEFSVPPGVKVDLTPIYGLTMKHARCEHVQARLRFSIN

[6] = Selectivity ratio of Ki for TTK to Ki for LRRK2
Method in brief: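 Ratio computed as TTK Ki, from a Lanthascreen assay, divided by LRRK2 Ki from the biochemical assay.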

[7] = biological target: T3, Dual specificity protein kinase TTK (Homo sapiens) (UniProt P33981); experiment: Inhibition of TTK at 0.1 uM
T3 sequence (whole entry): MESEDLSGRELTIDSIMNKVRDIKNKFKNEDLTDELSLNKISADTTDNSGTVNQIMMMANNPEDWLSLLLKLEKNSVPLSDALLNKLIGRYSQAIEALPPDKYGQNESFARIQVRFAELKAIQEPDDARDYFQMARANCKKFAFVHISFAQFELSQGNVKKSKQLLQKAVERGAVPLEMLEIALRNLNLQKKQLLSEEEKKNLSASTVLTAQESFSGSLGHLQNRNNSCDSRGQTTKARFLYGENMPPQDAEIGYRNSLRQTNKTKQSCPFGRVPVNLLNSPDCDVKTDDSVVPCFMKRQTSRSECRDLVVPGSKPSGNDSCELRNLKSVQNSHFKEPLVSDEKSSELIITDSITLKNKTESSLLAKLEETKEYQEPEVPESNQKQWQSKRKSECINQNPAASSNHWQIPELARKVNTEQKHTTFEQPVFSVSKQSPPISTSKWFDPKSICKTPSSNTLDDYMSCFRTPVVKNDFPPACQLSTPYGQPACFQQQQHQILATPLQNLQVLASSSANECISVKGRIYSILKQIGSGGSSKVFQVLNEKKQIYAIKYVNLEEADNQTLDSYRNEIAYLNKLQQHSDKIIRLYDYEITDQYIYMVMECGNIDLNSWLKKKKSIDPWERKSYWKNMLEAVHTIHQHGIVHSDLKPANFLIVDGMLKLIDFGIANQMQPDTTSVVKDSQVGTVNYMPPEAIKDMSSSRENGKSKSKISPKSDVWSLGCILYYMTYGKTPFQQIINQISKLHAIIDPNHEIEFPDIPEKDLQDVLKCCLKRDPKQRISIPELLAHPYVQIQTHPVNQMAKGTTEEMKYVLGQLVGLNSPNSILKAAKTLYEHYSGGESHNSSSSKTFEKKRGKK
Method in brief: (§1)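 Percent inhibition of TTK activity measured at 0.1 μM and 1 μM in a kinase selectivity profiling panel.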

[8] = Clearance in human hepatocytes; format: ADME, cell-based, Liver, Hepatocyte
Method in brief: (§2)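 Metabolic stability determined in vitro in cryopreserved hepatocytes, human and rat.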

[9] = species on record: Mus musculus; experiment: Genotoxicity in mouse by micronucleus study; format: toxicity, organism-based; conditions: in vivo
[10] = biological target: T4, Dual specificity protein kinase TTK (Homo sapiens, UniProt P33981); experiment: Inhibition of TTK
T4 sequence (P33981 whole entry): T3 sequence (whole entry)
Method in brief: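 TTK Ki determined in a Lanthascreen biochemical assay.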

[11] = system: PBL; experiment: Genotoxicity in human PBL assessed as induction of micronuclei formation; format: toxicity, cell-based
[12] = Plasma protein binding in rat; format: ADME, cell-free; conditions: read-out: PPB (converted)
Method in brief: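 Plasma protein binding measured in vitro in rat plasma; used to convert total clearance to unbound clearance and total to unbound plasma levels.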

[13] = Clearance in rat hepatocytes; format: ADME, cell-based, Liver, Hepatocyte; method in brief: as §2
[14] = system: MDR1 (human); experiment: Apparent permeability from apical to basolateral side of MDCK cells expressing human MDR1; format: ADME, cell-based, Canis lupus familiaris; conditions: dog
Method in brief: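 Transport measured in an MDCK cell line transfected with human P-gp (MDR1); apical-to-basolateral and basolateral-to-apical permeability determined; efflux ratio taken as (B−A)/(A−B).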

[15] = Selectivity ratio of Ki for JAK2 to Ki for LRRK2
Method in brief: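 Ratio computed as JAK2 Ki divided by LRRK2 Ki, both from biochemical assays.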

[16] = biological target: T3, Dual specificity protein kinase TTK (Homo sapiens); experiment: Inhibition of TTK at 1 uM; method in brief: as §1
[17] = system: Mus musculus; experiment: Inhibition of LRRK2 G2019S mutant phosphorylation at Ser1292 in ip dosed BAC transgenic mouse brain after 1 to 24 hrs; format: functional, organism-based
Method in brief: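 Single ip injection of 10 or 50 mg/kg in BAC transgenic mice expressing human G2019S LRRK2. Hippocampus collected at 1, 2.5 or 6 h post-dose (n = 3/dose). pSer1292 LRRK2 and compound concentration measured in brain. Percent inhibition normalised to vehicle-dosed mice (n = 3), with a direct inhibition model fitted to the data.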

[18] = system: Cynomolgus monkey; experiment: Unbound plasma AUC (0 to 24 hrs) in cynomolgus monkey at 10 mg/kg, po administered for 7 days; format: ADME, organism-based, Macaca fascicularis; set-up: dose 10 mg/kg, route oral; conditions: in vivo
[19] = biological target: T1, Leucine-rich repeat serine/threonine-protein kinase 2; conditions: 0.1 uM
[20] = system: Mus musculus; experiment: Inhibition of LRRK2 G2019S mutant phosphorylation at Ser1292 in po dosed BAC transgenic mouse brain after 1 to 24 hrs; format: functional, organism-based
Method in brief: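 Single oral dose of 15 or 50 mg/kg in G2019S human LRRK2 BAC transgenic mice. Hippocampus sampled at 1, 3, 6 and 12 h (n = 4/dose) and at 24 h (n = 1) to measure pSer1292 LRRK2 and brain compound levels. Inhibition expressed relative to vehicle-dosed mice (n = 3), with a direct inhibition PK/PD model fitted.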

[21] = system: Rattus norvegicus; experiment: Unbound plasma AUC (0 to 24 hrs) in Sprague-Dawley rat at 10 mg/kg, po administered for 7 days; format: ADME, organism-based; set-up: dose 10 mg/kg, route oral; conditions: in vivo
[22] = system: Rattus norvegicus; experiment: Unbound plasma AUC (0 to 24 hrs) in Sprague-Dawley rat at 50 mg/kg, po administered for 7 days; format: ADME, organism-based; set-up: dose 50 mg/kg, route oral; conditions: in vivo
[23] = Ratio of unbound drug level in brain to plasma in cynomolgus monkey at 10 to 65 mg/kg, po administered for 7 days; format: ADME, organism-based, Macaca fascicularis; set-up: dose 10-65 mg/kg, route oral; conditions: brain and plasma (unbound)
Method in brief: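 Cynomolgus monkeys in a 7-day repeat-dose toxicity study at 10, 25 and 65 mg/kg. Terminal brain and CSF levels were taken 24 h after the day-7 dose. Total brain/plasma levels were converted to an unbound brain/unbound plasma ratio using in vitro plasma and brain protein binding values.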

[24] = system: Cynomolgus monkey; experiment: Unbound plasma AUC (0 to 24 hrs) in cynomolgus monkey at 65 mg/kg, po administered for 7 days; format: ADME, organism-based, Macaca fascicularis; set-up: dose 65 mg/kg, route oral; conditions: in vivo
[25] = system: Rattus norvegicus; experiment: Unbound plasma AUC (0 to 24 hrs) in Sprague-Dawley rat at 100 mg/kg, po qd for 2 days; format: ADME, organism-based; set-up: dose 100 mg/kg, route oral; conditions: in vivo
[26] = biological target: ALK tyrosine kinase receptor (Homo sapiens) (UniProt Q9UM73); experiment: Inhibition of ALK at 0.1 uM
Chain of ALK tyrosine kinase receptor (Homo sapiens) (Q9UM73 19-1620 limits assumed): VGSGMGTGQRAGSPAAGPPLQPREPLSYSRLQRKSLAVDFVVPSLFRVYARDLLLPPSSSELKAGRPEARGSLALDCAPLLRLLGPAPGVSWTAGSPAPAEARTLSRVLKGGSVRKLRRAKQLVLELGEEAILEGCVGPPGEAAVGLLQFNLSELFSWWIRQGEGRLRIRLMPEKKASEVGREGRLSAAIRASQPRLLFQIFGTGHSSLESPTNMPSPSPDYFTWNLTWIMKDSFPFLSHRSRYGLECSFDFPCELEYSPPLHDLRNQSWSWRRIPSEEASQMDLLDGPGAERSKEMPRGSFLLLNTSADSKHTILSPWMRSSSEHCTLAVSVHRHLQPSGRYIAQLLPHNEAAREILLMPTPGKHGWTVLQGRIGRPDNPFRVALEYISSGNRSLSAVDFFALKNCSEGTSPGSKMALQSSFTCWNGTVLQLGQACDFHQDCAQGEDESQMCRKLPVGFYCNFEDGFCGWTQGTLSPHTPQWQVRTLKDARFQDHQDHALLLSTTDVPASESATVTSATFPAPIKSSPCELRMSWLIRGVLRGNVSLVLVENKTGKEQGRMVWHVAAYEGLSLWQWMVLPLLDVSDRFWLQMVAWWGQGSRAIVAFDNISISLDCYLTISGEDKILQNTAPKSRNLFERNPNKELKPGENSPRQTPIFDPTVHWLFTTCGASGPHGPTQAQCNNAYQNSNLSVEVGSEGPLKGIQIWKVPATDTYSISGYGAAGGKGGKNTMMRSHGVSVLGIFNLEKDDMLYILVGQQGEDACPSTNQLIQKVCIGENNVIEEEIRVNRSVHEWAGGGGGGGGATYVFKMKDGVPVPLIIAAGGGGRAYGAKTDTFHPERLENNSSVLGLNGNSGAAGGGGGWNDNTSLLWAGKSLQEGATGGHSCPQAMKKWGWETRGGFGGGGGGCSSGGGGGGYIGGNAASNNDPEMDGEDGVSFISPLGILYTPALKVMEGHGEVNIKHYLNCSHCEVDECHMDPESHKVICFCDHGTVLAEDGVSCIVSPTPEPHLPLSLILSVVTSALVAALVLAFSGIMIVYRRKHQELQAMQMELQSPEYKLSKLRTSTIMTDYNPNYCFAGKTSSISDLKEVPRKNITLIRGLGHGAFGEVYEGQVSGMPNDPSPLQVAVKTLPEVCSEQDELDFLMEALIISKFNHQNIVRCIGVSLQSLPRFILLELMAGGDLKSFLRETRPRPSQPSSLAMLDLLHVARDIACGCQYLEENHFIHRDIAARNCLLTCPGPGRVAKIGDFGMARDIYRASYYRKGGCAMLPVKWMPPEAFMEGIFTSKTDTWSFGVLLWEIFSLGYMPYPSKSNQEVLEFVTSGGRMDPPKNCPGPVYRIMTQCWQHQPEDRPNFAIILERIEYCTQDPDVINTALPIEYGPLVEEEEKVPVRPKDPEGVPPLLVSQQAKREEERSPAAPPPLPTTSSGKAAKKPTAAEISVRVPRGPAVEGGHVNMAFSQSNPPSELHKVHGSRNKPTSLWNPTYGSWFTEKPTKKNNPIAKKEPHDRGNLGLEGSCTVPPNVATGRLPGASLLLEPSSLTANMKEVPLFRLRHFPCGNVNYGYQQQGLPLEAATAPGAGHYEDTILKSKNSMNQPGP
Method in brief: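 Percent inhibition measured in a commercial kinase selectivity profiling panel, with compound tested at a single concentration of 0.1 μM.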

[27] = system: Rattus norvegicus; experiment: Genotoxicity in Sprague-Dawley rat assessed as micronucleated polychromatic erythrocytes in bone marrow at 100 mg/kg, po qd for 2 days; format: toxicity, organism-based; set-up: dose 100 mg/kg, route oral; conditions: in vivo, 48 h
[28] = biological target: 5-hydroxytryptamine receptor 2B (Homo sapiens) (UniProt P41595); experiment: Inhibition of recombinant human 5HT2B receptor expressed in CHO cells at 10 uM; format: cell-based
Chain of 5-hydroxytryptamine receptor 2B (Homo sapiens) (P41595 whole entry): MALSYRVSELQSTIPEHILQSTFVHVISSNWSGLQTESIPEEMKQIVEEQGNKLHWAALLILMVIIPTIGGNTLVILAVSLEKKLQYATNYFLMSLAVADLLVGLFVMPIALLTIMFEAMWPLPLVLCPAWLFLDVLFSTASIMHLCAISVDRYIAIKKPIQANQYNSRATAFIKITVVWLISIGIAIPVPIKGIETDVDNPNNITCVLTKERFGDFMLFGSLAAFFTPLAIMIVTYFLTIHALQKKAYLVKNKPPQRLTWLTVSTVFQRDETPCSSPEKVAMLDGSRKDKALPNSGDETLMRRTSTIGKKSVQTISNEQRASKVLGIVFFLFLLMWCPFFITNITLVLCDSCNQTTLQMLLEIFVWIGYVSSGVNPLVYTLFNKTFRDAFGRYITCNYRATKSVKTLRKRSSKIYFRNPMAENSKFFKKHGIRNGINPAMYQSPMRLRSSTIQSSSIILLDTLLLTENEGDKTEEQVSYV

[29] = system: Cynomolgus monkey; experiment: Unbound plasma AUC (0 to 24 hrs) in cynomolgus monkey at 25 mg/kg, po administered for 7 days; format: ADME, organism-based, Macaca fascicularis; set-up: dose 25 mg/kg, route oral; conditions: in vivo
[30] = system: Rattus norvegicus; experiment: Toxicity in Sprague-Dawley rat assessed as mortality at 10 to 100 mg/kg, po administered for 7 days; format: organism-based; set-up: dose 10-100 mg/kg, route oral; conditions: in vivo, 168 h
[31] = system: Rattus norvegicus; experiment: Unbound plasma AUC (0 to 24 hrs) in Sprague-Dawley rat at 100 mg/kg, po administered for 7 days; format: ADME, organism-based; set-up: dose 100 mg/kg, route oral; conditions: in vivo
[32] = Plasma protein binding in cynomolgus monkey; format: ADME, cell-free, Macaca fascicularis; conditions: read-out: PPB (converted)
[33] = system: Nucleic Acid; experiment: Ratio of drug level CSF to unbound drug level in plasma in cynomolgus monkey at 10 to 65 mg/kg, po administered for 7 days; format: ADME, organism-based, Macaca fascicularis; set-up: dose 10-65 mg/kg, route oral; conditions: in vivo, 168 h
Method in brief: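 Cynomolgus monkeys in a 7-day repeat-dose toxicity study at 10, 25 and 65 mg/kg. Terminal CSF and plasma levels were taken 24 h after the last dose on day 7. Plasma drug was converted to unbound using in vitro plasma protein binding, and the ratio is expressed as CSF over unbound plasma.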

T1 sequence (Q5S007 whole entry): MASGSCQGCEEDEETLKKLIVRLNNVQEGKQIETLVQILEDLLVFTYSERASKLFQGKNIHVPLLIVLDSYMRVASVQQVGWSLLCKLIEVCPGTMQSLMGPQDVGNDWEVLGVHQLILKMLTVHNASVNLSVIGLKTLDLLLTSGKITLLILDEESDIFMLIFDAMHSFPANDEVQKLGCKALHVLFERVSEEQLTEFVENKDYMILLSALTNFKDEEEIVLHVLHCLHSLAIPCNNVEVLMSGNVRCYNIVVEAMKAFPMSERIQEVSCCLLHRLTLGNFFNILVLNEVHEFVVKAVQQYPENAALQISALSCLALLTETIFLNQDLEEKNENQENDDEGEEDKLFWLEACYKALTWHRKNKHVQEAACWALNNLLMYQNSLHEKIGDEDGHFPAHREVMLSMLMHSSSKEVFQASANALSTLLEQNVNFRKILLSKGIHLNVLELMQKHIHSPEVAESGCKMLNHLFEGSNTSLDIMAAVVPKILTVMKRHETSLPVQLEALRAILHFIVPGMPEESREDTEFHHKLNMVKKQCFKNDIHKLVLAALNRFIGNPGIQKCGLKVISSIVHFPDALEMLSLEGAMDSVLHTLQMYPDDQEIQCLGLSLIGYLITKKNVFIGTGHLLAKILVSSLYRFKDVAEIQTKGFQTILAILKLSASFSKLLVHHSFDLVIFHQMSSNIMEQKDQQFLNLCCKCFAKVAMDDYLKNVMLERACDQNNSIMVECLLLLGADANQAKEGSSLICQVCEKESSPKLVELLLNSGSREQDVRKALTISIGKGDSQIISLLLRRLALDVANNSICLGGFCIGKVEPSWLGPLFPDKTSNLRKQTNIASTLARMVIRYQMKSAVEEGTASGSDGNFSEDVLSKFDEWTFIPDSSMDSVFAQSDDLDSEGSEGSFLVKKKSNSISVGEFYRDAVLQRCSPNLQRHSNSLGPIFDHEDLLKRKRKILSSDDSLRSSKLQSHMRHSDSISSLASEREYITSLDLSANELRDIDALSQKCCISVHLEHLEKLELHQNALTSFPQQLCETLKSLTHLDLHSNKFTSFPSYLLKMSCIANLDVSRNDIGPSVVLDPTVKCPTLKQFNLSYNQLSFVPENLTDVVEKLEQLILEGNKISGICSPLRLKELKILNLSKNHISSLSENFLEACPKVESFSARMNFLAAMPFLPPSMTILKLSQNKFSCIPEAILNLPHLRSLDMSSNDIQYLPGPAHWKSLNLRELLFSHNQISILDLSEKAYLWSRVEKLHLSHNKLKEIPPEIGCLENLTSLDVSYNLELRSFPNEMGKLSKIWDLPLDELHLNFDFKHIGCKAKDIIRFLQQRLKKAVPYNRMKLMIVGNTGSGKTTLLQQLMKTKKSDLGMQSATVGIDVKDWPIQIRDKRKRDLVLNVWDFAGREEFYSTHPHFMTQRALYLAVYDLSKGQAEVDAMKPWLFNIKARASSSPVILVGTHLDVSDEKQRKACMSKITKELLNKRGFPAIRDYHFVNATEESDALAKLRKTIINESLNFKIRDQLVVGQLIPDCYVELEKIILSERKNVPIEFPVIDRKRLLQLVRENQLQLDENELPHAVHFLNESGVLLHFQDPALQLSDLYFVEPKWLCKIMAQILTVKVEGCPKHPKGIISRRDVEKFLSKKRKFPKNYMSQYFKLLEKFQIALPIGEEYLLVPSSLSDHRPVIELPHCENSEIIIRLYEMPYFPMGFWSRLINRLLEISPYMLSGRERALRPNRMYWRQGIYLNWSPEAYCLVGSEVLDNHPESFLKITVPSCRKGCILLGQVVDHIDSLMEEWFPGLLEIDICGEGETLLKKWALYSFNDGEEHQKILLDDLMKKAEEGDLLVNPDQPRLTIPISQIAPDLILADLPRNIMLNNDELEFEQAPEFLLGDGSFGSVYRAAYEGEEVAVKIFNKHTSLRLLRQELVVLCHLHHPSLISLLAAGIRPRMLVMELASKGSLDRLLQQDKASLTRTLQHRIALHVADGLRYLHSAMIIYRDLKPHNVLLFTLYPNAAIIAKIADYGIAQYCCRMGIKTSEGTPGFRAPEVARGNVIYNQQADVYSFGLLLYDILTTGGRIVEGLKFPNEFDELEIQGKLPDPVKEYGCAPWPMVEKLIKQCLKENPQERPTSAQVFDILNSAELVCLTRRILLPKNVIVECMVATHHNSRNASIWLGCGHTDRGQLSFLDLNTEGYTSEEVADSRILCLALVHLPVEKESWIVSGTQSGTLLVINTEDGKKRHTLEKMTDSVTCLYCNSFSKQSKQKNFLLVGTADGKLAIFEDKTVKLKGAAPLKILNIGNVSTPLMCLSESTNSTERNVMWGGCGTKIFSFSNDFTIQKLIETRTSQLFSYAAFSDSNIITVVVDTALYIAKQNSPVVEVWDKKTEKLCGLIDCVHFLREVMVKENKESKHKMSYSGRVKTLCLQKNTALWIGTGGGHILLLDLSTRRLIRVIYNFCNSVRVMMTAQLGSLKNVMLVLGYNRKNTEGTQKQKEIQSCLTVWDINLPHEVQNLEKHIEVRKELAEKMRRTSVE

CNc1nc(Nc2ccc(-c3nnnn3C)cc2Cl)ncc1C(F)(F)F
IC50 [1]: 100 nM | solubility [2]: Insoluble | Ki [3]: 8 nM | Ratio [4]: 0.7 | inhibition (INH) [5]: Active | Ratio Ki [6]: 3.3

CNc1nc(Nc2ccc(C(=O)N3CCOCC3)cc2OC)ncc1C(F)(F)F
inhibition [7]: 55% | CLhep predicted [8]: 1.8 mL/min/kg | IC50 [1]: 9 nM | Activity [9]: Toxic | Ki [10]: 25 nM | Activity [11]: Toxic | fraction unbound [12]: 0.137 | CLhep predicted [13]: 7.6 mL/min/kg | Papp A→B [14]: 18.2 ×10⁻⁶ cm/s | Ki [3]: 2 nM | Ratio Ki [15]: > 1930 | inhibition [16]: 98% | Ratio [4]: 1.2 | Ratio Ki [6]: 13

CCNc1nc(Nc2cc(F)c(C(=O)N3CCOCC3)cc2OC)ncc1C(F)(F)F
inhibition [17]: Dose-dependent effect | fAUC [18]: 0.8 µM·h | inhibition [7]: > 65% | inhibition [19]: > 65% | inhibition [20]: Dose-dependent effect | fAUC [21]: 0.8 µM·h | CLhep predicted [8]: 3.2 mL/min/kg | IC50 [1]: 9 nM | fAUC [22]: 3.9 µM·h | Kp uu at 168 h [23]: 0.6 | fAUC [24]: 7.8 µM·h | fAUC [25]: 5.95 µM·h | inhibition [26]: > 65% | Activity [27]: Non-toxic | fraction unbound [12]: 0.034 | CLhep predicted [13]: 14 mL/min/kg | Papp A→B [14]: 10.4 ×10⁻⁶ cm/s | inhibition [28]: > 70% | Ki [3]: 1 nM | fAUC [29]: 3.1 µM·h | Activity [30]: Non-toxic | Ratio Ki [15]: > 3200 | fAUC [31]: 4.7 µM·h | fraction unbound [32]: 0.055 | Ratio [33]: 0.82 | Ratio [4]: 0.9 | Ratio Ki [6]: 53
